Where “and” joins values, the source holds several entries; their conditions need not be identical. Equal values may be shown once. Entries after “also recorded” stand apart in the source; their conditions may differ.
Key:
[1] = Phase I dose-escalation safety and tolerability: adverse events, DLTs, MTD; type: in vivo, human
How it was run: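 Multicentre, open-label, dose-escalation study. A single oral dose on day 1 was followed one week later by continuous twice-daily dosing, starting at 10 mg. The first three cohorts got solution, later cohorts tablets. AEs were graded by CTC v3.0 from consent to 30 days after stopping. DLT: a CTC grade 3 AE, or a laboratory abnormality with clinical signs, within 42 days (extended from 35). MTD: last dose below the non-tolerated dose.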

[2] = system: advanced solid tumours or lymphomas; test: Tumour response by RECIST v1.0; type: in vivo, human
How it was run: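 Patients got a single oral dose on day 1, then continuous twice-daily dosing until disease progression or unmanageable toxicity. Baseline RECIST assessment used CT or MRI of chest, abdomen and pelvis before treatment, repeated every 8 weeks.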

[3] = 60 mg BID tablet (n=7), CTCAE grade ⩾3
[4] = 90 mg BID tablet (n=11), CTCAE grade 1–2
[5] = 90 mg BID tablet (n=11), CTCAE grade ⩾3
[6] = 120 mg BID tablet (n=10), CTCAE grade 1–2
[7] = 120 mg BID tablet (n=10), CTCAE grade ⩾3
[8] = CTCAE grade 3, all cohorts, a patient may have experienced more than one DLT
[9] = Total (n=49), Any grade occurring in cycle 1/2

**Q.** With COc1ccc(-c2ccc3c(N4CCOC[C@@H]4C)nc(N4CCOC[C@@H]4C)nc3n2)cc1CO [AZD8055] as the compound, how does the “Increased AST: patients with AZD8055-related AE, n (%)” value (from here on “Increased AST: patients … (%)”) [1, 3] read?
**A.** 1 (14) %

**Q.** And the “Increased GGT: patients with AZD8055-related AE, n (%)” value (from here on “Increased GGT: patients … (%)”) [1, 3]?
**A.** 1 (14) %

**Q.** And the “Nausea: patients with AZD8055-related AE, n (%)” value (from here on “Nausea: patients … (%)”) [1, 3]?
**A.** 0%

**Q.** And the “Stomatitis: patients with AZD8055-related AE, n (%)” value (shortened to “Stomatitis: patients … (%)”) [1, 3]?
**A.** 0%

**Q.** And the “Patients with DLT (grade 3 rise in transaminases)” value ([1]; 90 mg BID tablet)?
**A.** 1 and 1/9

**Q.** What about the “Fatigue: patients with AZD8055-related AE, n (%)” value (“Fatigue: patients … (%)” below) [1, 4] of the same compound?
**A.** 1 (9) %

**Q.** What about the “Hyperglycaemia: patients with AZD8055-related AE, n (%)” value (“Hyperglycaemia: patients … (%)” for short) [1, 4] of the same compound?
**A.** 3 (27) %

**Q.** What about the “Increased ALT: patients with AZD8055-related AE, n (%)” value (“Increased ALT: patients … (%)” for short) [1, 4] of the same compound?
**A.** 2 (18) %

**Q.** And the “Increased AST: patients … (%)” value [1, 4]?
**A.** 1 (9) %

**Q.** What about the “Increased GGT: patients … (%)” value [1, 4] of the same compound?
**A.** 0%

**Q.** What about the “Nausea: patients … (%)” value [1, 4] of the same compound?
**A.** 2 (18) %

**Q.** And the “Stomatitis: patients … (%)” value [1, 4]?
**A.** 2 (18) %

**Q.** And the “Fatigue: patients … (%)” value [1, 5]?
**A.** 0%

**Q.** What about the “Hyperglycaemia: patients … (%)” value [1, 5] of the same compound?
**A.** 0%

**Q.** And the “Increased ALT: patients … (%)” value [1, 5]?
**A.** 1 (9) %

**Q.** What about the “Increased AST: patients … (%)” value [1, 5] of the same compound?
**A.** 2 (18) %

**Q.** And the “Increased GGT: patients … (%)” value [1, 5]?
**A.** 1 (9) %

**Q.** And the “Nausea: patients … (%)” value [1, 5]?
**A.** 0%

**Q.** What about the “Stomatitis: patients … (%)” value [1, 5] of the same compound?
**A.** 0%

**Q.** What about the “Patients with DLT (grade 3 rise in transaminases)” value ([1]; 120 mg BID cohort, patients evaluable for DLT) of the same compound?
**A.** 3 and 3/9

**Q.** What about the “Fatigue: patients … (%)” value [1, 6] of the same compound?
**A.** 2 (20) %

**Q.** What about the “Hyperglycaemia: patients … (%)” value [1, 6] of the same compound?
**A.** 2 (20) %

**Q.** And the “Increased ALT: patients … (%)” value [1, 6]?
**A.** 1 (10) %

**Q.** And the “Increased AST: patients … (%)” value [1, 6]?
**A.** 1 (10) %

**Q.** And the “Increased GGT: patients … (%)” value [1, 6]?
**A.** 1 (10) %

**Q.** What about the “Nausea: patients … (%)” value [1, 6] of the same compound?
**A.** 1 (10) %

**Q.** And the “Stomatitis: patients … (%)” value [1, 6]?
**A.** 2 (20) %

**Q.** What about the “Fatigue: patients … (%)” value [1, 7] of the same compound?
**A.** 0%

**Q.** What about the “Hyperglycaemia: patients … (%)” value [1, 7] of the same compound?
**A.** 0%

**Q.** What about the “Increased ALT: patients … (%)” value [1, 7] of the same compound?
**A.** 2 (20) %

**Q.** And the “Increased AST: patients … (%)” value [1, 7]?
**A.** 2 (20) %

**Q.** And the “Increased GGT: patients … (%)” value [1, 7]?
**A.** 0%

**Q.** What about the “Nausea: patients … (%)” value [1, 7] of the same compound?
**A.** 0%

**Q.** What about the “Stomatitis: patients … (%)” value [1, 7] of the same compound?
**A.** 0%

**Q.** What about the Non-tolerated dose ([1]; BID, DLTs in 3/9 evaluable patients) of the same compound?
**A.** 120 mg

**Q.** And the “DLTs: Increased ALT, Total (%)” value [1, 8]?
**A.** 3 (6) %

**Q.** What about the “DLTs: Increased AST, Total (%)” value [1, 8] of the same compound?
**A.** 3 (6) %

**Q.** And the “Fatigue: patients … (%)” value [1, 9]?
**A.** 8 (16) %

**Q.** What about the “Hyperglycaemia: patients … (%)” value [1, 9] of the same compound?
**A.** 6 (12) %

**Q.** What about the “Increased ALT: patients … (%)” value [1, 9] of the same compound?
**A.** 11 (22) %

**Q.** And the “Increased AST: patients … (%)” value [1, 9]?
**A.** 11 (22) %

**Q.** What about the “Increased GGT: patients … (%)” value [1, 9] of the same compound?
**A.** 5 (10) %

**Q.** What about the “Nausea: patients … (%)” value [1, 9] of the same compound?
**A.** 7 (14) %

**Q.** And the “Stomatitis: patients … (%)” value [1, 9]?
**A.** 6 (12) %

**Q.** And the “Fatigue: patients … (%)” value ([1]; Total (n=49), CTCAE grade 1–2)?
**A.** 8 (16) %

**Q.** And the “Hyperglycaemia: patients … (%)” value ([1]; Total (n=49), CTCAE grade 1–2)?
**A.** 6 (12) %

**Q.** And the “Increased ALT: patients … (%)” value ([1]; Total (n=49), CTCAE grade 1–2)?
**A.** 5 (10) %

**Q.** And the “Increased AST: patients … (%)” value ([1]; Total (n=49), CTCAE grade 1–2)?
**A.** 4 (8) %

**Q.** What about the “Increased GGT: patients … (%)” value ([1]; Total (n=49), CTCAE grade 1–2) of the same compound?
**A.** 3 (6) %

**Q.** And the “Nausea: patients … (%)” value ([1]; Total (n=49), CTCAE grade 1–2)?
**A.** 7 (14) %

**Q.** And the “Stomatitis: patients … (%)” value ([1]; Total (n=49), CTCAE grade 1–2)?
**A.** 6 (12) %

**Q.** What about the “Fatigue: patients … (%)” value ([1]; Total (n=49), CTCAE grade ⩾3) of the same compound?
**A.** 0%

**Q.** And the “Hyperglycaemia: patients … (%)” value ([1]; Total (n=49), CTCAE grade ⩾3)?
**A.** 0%

**Q.** What about the “Increased ALT: patients … (%)” value ([1]; Total (n=49), CTCAE grade ⩾3) of the same compound?
**A.** 6 (12) %

**Q.** And the “Increased AST: patients … (%)” value ([1]; Total (n=49), CTCAE grade ⩾3)?
**A.** 7 (14) %

**Q.** What about the “Increased GGT: patients … (%)” value ([1]; Total (n=49), CTCAE grade ⩾3) of the same compound?
**A.** 2 (4) %

**Q.** And the “Nausea: patients … (%)” value ([1]; Total (n=49), CTCAE grade ⩾3)?
**A.** 0%

**Q.** What about the “Stomatitis: patients … (%)” value ([1]; Total (n=49), CTCAE grade ⩾3) of the same compound?
**A.** 0%

**Q.** And the “Fatigue, AE assessed to be related to AZD8055, frequency” value ([1]; all patients (n=49))?
**A.** 16%

**Q.** And the “Maximum tolerated dose (MTD)” value ([1]; oral, patients with advanced solid tumours or lymphomas)?
**A.** 90 mg BID

**Q.** And the “Patients requiring dose reductions as a result of increased transaminases, assessed to be AZD8055-related” value ([1]; three patients, one each in the 60, 90 and 120 mg BID tablet groups)?
**A.** 6%

**Q.** And the “Patients with a dose interruption” value ([1]; within cycles 1 and 2, 11 patients, 7 because of an AE)?
**A.** 22%

**Q.** What about the “Patients with stable disease for ⩾4 months” value (“Patients with stable disease” below) ([2]; 10 mg BID) of the same compound?
**A.** 1/5

**Q.** And the “Patients with stable disease” value ([2]; 60 mg BID)?
**A.** 1/7

**Q.** And the “Patients with stable disease” value ([2]; 90 mg BID)?
**A.** 1/11

**Q.** And the “Patients with stable disease” value ([2]; all cohorts)?
**A.** Seven

**Q.** What about the “RECIST complete or partial responses” value ([2]; all cohorts) of the same compound?
**A.** no RECIST responses were seen; also recorded: No complete or partial responses were observed

**Q.** And the “Duration of stable disease, range” value ([2]; seven patients with stable disease for ⩾4 months)?
**A.** 115 to 398 days
